Broadly, the MIC is the smallest concentration in the dilution series that meets the test's criterion for growth inhibition. A lower MIC goes with inhibition by little substance.

The record followed here is ChEMBL document CHEMBL1152988, “Mutated response regulator graR is responsible for phenotypic conversion of Staphylococcus aureus from heterogeneous vancomycin-intermediate resistance to vancomycin-intermediate resistance” (2008).

Values after ≈ are worked out from the molar mass of the structure shown.

The subject of experiment [1] is Staphylococcus aureus. As to the kind of experiment: Antibacterial activity against mutated graR gene knockout vancomycin-susceptible Staphylococcus aureus N315 after 48 hrs by agar dilution method. In kind it is functional. As to conditions: N315, 48 h. In short, it runs like this:
(§1)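 Agar dilution MICs per CLSI, with vancomycin MIC in BHI agar. Vancomycin, teicoplanin and daptomycin were tested at linear 1-mg/liter concentration steps; oxacillin was tested by twofold dilutions. Plates were read at 24 h and again at 48 h so a slow-growing resistant subpopulation would not be missed. graSR-null mutants were made by allelic exchange, replacing graSR with a cat cassette.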
In general terms: Agar dilution tests growth on a series of plates holding different concentrations.

The subject of experiment [2] is Staphylococcus aureus. As to the kind of experiment: Antibacterial activity against vancomycin-susceptible Staphylococcus aureus N315 harboring mutated graR gene after 24 hrs by agar dilution method. In kind it is functional. As to conditions: N315, 24 h. The method in brief: (§2)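 Host carries shuttle vector pYT3, either empty or carrying PCR-cloned graR (SA0614) from N315 (intact) or Mu50 (N197S mutant), introduced by electroporation and sequence-verified. MICs were determined by agar dilution per CLSI, with vancomycin MIC in BHI agar. Glycopeptides and daptomycin were tested at 1-mg/liter linear steps, oxacillin by twofold dilutions. Plates were read at 24 h and 48 h.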

The subject of experiment [3] is Staphylococcus aureus. As to the kind of experiment: Antibacterial activity against graSR gene knockout vancomycin-susceptible Staphylococcus aureus N315 after 24 hrs by agar dilution method. Conditions: N315, 24 h. Format: functional. The method in brief:
as §1

Experiment [4] has as its system Staphylococcus aureus. As to the kind of experiment: Antibacterial activity against heterogeneous vancomycin-intermediate Staphylococcus aureus Mu3 after 48 hrs by agar dilution method. In kind it is functional. As to conditions: Mu3, 48 h. In short, it runs like this: as §1
Experiment [5] concerns Staphylococcus aureus. As to the kind of experiment: Antibacterial activity against graSR gene knockout heterogeneous vancomycin-intermediate Staphylococcus aureus Mu3 after 48 hrs by agar dilution method. In kind it is functional. Conditions: Mu3, 48 h. In short, it runs like this: as §1
For experiment [6], the system named is Staphylococcus aureus. As to the kind of experiment: Antibacterial activity against heterogeneous vancomycin-intermediate Staphylococcus aureus Mu3 harboring mutated graR gene after 48 hrs by agar dilution method. In kind it is functional. As to conditions: Mu3, 48 h. In short, it runs like this:
as §2

The subject of experiment [7] is Staphylococcus aureus. As to the kind of experiment: Antibacterial activity against mutated graR gene knockout heterogeneous vancomycin-intermediate Staphylococcus aureus Mu3 after 48 hrs by agar dilution method. Conditions: Mu3, 48 h. In kind it is functional. The method in brief:
as §1

The subject of experiment [8] is Staphylococcus aureus. As to the kind of experiment: Antibacterial activity against heterogeneous vancomycin-intermediate Staphylococcus aureus Mu3 harboring shuttle vector pYT3 after 48 hrs by agar dilution method. In kind it is functional. Conditions: Mu3, 48 h. In short, it runs like this:
as §2

For experiment [9], the system named is Staphylococcus aureus. As to the kind of experiment: Antibacterial activity against vancomycin-susceptible Staphylococcus aureus N315 after 48 hrs by agar dilution method. Format: functional. Conditions: N315, 48 h. The method in brief: as §1
The subject of experiment [10] is Staphylococcus aureus. As to the kind of experiment: Antibacterial activity against vancomycin-intermediate Staphylococcus aureus Mu50 after 48 hrs by agar dilution method. In kind it is functional. Conditions: Mu50, 48 h. The method in brief: as §1
In experiment [11] the test system is Staphylococcus aureus. As to the kind of experiment: Antibacterial activity against heterogeneous vancomycin-intermediate Staphylococcus aureus Mu3 harboring intact graR gene after 24 hrs by agar dilution method. Format: functional. Conditions: Mu3, 24 h. The method in brief:
as §2

Experiment [12] deals with Staphylococcus aureus. As to the kind of experiment: Antibacterial activity against vancomycin-susceptible Staphylococcus aureus N315 after 24 hrs by agar dilution method. In kind it is functional. As to conditions: N315, 24 h. In short, it runs like this: as §1
Experiment [13] relates to Staphylococcus aureus. As to the kind of experiment: Antibacterial activity against heterogeneous vancomycin-intermediate Staphylococcus aureus Mu3 harboring shuttle vector pYT3 after 24 hrs by agar dilution method. As to conditions: Mu3, 24 h. Format: functional. The method in brief:
as §2

Experiment [14] has as its system Staphylococcus aureus. As to the kind of experiment: Antibacterial activity against mutated graSR gene knockout vancomycin-susceptible Staphylococcus aureus N315 after 48 hrs by agar dilution method. Format: functional. Conditions: N315, 48 h. The method in brief:
as §1

The subject of experiment [15] is Staphylococcus aureus. As to the kind of experiment: Antibacterial activity against vancomycin-susceptible Staphylococcus aureus N315 harboring shuttle vector pYT3 after 24 hrs by agar dilution method. Format: functional. As to conditions: N315, 24 h. The method in brief:
as §2

For experiment [16], the system named is Staphylococcus aureus. As to the kind of experiment: Antibacterial activity against heterogeneous vancomycin-intermediate Staphylococcus aureus Mu3 after 24 hrs by agar dilution method. Format: functional. Conditions: Mu3, 24 h. In short, it runs like this: as §1
Experiment [17] concerns Staphylococcus aureus. As to the kind of experiment: Antibacterial activity against vancomycin-intermediate Staphylococcus aureus Mu50 after 24 hrs by agar dilution method. Conditions: Mu50, 24 h. In kind it is functional. In short, it runs like this:
as §1

The test system of experiment [18] is Staphylococcus aureus. As to the kind of experiment: Antibacterial activity against vancomycin-susceptible Staphylococcus aureus N315 harboring mutated graR gene after 48 hrs by agar dilution method. In kind it is functional. As to conditions: N315, 48 h. The method in brief: as §2
In experiment [19] the test system is Staphylococcus aureus. As to the kind of experiment: Antibacterial activity against vancomycin-susceptible Staphylococcus aureus N315 harboring shuttle vector pYT3 after 48 hrs by agar dilution method. Format: functional. Conditions: N315, 48 h. In short, it runs like this: as §2
Experiment [20] has as its system Staphylococcus aureus. As to the kind of experiment: Antibacterial activity against graSR gene knockout vancomycin-susceptible Staphylococcus aureus N315 after 48 hrs by agar dilution method. In kind it is functional. Conditions: N315, 48 h. In short, it runs like this: as §1
Experiment [21] deals with Staphylococcus aureus. As to the kind of experiment: Antibacterial activity against heterogeneous vancomycin-intermediate Staphylococcus aureus Mu3 harboring mutated graR gene after 24 hrs by agar dilution method. As to conditions: Mu3, 24 h. In kind it is functional. In short, it runs like this: as §2
Experiment [22] concerns Staphylococcus aureus. As to the kind of experiment: Antibacterial activity against mutated graSR gene knockout vancomycin-susceptible Staphylococcus aureus N315 after 24 hrs by agar dilution method. Format: functional. Conditions: N315, 24 h. In short, it runs like this:
as §1

The test system of experiment [23] is Staphylococcus aureus. As to the kind of experiment: Antibacterial activity against vancomycin-susceptible Staphylococcus aureus N315 harboring intact graR gene after 24 hrs by agar dilution method. In kind it is functional. As to conditions: N315, 24 h. In short, it runs like this:
as §2

Experiment [24] deals with Staphylococcus aureus. As to the kind of experiment: Antibacterial activity against mutated graR gene knockout heterogeneous vancomycin-intermediate Staphylococcus aureus Mu3 after 24 hrs by agar dilution method. Format: functional. As to conditions: Mu3, 24 h. In short, it runs like this:
as §1

For experiment [25], the system named is Staphylococcus aureus. As to the kind of experiment: Antibacterial activity against mutated graR gene knockout vancomycin-susceptible Staphylococcus aureus N315 after 24 hrs by agar dilution method. In kind it is functional. Conditions: N315, 24 h. The method in brief:
as §1

In experiment [26] the test system is Staphylococcus aureus. As to the kind of experiment: Antibacterial activity against graSR gene knockout heterogeneous vancomycin-intermediate Staphylococcus aureus Mu3 after 24 hrs by agar dilution method. In kind it is functional. As to conditions: Mu3, 24 h. The method in brief: as §1
In experiment [27] the test system is Staphylococcus aureus. As to the kind of experiment: Antibacterial activity against vancomycin-susceptible Staphylococcus aureus N315 harboring intact graR gene after 48 hrs by agar dilution method. In kind it is functional. As to conditions: N315, 48 h. The method in brief:
as §2

Experiment [28] concerns Staphylococcus aureus. As to the kind of experiment: Antibacterial activity against heterogeneous vancomycin-intermediate Staphylococcus aureus Mu3 harboring intact graR gene after 48 hrs by agar dilution method. In kind it is functional. Conditions: Mu3, 48 h. In short, it runs like this: as §2
Experiment [29] relates to Staphylococcus aureus. As to the kind of experiment: Antibacterial activity against vancomycin-susceptible Staphylococcus aureus N315 harboring complement system vraSR by agar dilution method.

For `CCCCCCCCCC(=O)N[C@@H](Cc1c[nH]c2ccccc12)C(=O)N[C@H](CC(N)=O)C(=O)N[C@@H](CC(=O)O)C(=O)N[C@@H]1C(=O)NCC(=O)N[C@@H](CCCN)C(=O)N[C@@H](CC(=O)O)C(=O)N[C@H](C)C(=O)N[C@@H](CC(=O)O)C(=O)NCC(=O)N[C@H](CO)C(=O)N[C@@H]([C@H](C)CC(=O)O)C(=O)N[C@@H](CC(=O)c2ccccc2N)C(=O)O[C@@H]1C`, the minimal inhibitory concentration (MIC) amounted to 1 µg/mL (≈ 0.617 µM) in experiment [1]; 1 µg/mL (≈ 0.617 µM) in experiment [2]; 0.5 µg/mL (≈ 0.309 µM) in [3]; 1 µg/mL (≈ 0.617 µM) in [4]; 0.5 µg/mL (≈ 0.309 µM) in experiment [5]; 3 µg/mL (≈ 1.85 µM) in [6]. Also, the minimum inhibitory concentration (MIC) in experiment [7] came to 3 µg/mL (≈ 1.85 µM); in [8], 2 µg/mL (≈ 1.23 µM); in [9], 0.5 µg/mL (≈ 0.309 µM); in experiment [10] it was 3 µg/mL (≈ 1.85 µM); in experiment [11] it was 3 µg/mL (≈ 1.85 µM); in experiment [12] it was 0.5 µg/mL (≈ 0.309 µM). For the same compound, the minimum inhibitory concentration (MIC) came out at 1 µg/mL (≈ 0.617 µM) in [13]; 1 µg/mL (≈ 0.617 µM) in experiment [14]; 0.5 µg/mL (≈ 0.309 µM) in [15]; 1 µg/mL (≈ 0.617 µM) in experiment [16]; 3 µg/mL (≈ 1.85 µM) in [17]; 1 µg/mL (≈ 0.617 µM) in experiment [18]. In addition, the minimal inhibitory concentration (MIC) in experiment [19] is 0.5 µg/mL (≈ 0.309 µM); in experiment [20], 0.5 µg/mL (≈ 0.309 µM); in experiment [21] it was 3 µg/mL (≈ 1.85 µM); in experiment [22], 1 µg/mL (≈ 0.617 µM); in experiment [23], 0.5 µg/mL (≈ 0.309 µM); in experiment [24], 3 µg/mL (≈ 1.85 µM). Also, the MIC came to 1 µg/mL (≈ 0.617 µM) in [25], 0.5 µg/mL (≈ 0.309 µM) in experiment [26], 0.5 µg/mL (≈ 0.309 µM) in experiment [27] and 3 µg/mL (≈ 1.85 µM) in experiment [28].

For the compound `Cc1onc(-c2ccccc2)c1C(=O)N[C@@H]1C(=O)N2[C@@H]1SC(C)(C)[C@@H]2C(=O)O` [OXACILLIN], the MIC is 4 µg/mL (≈ 9.96 µM) in experiment [1]; 0.25 µg/mL (≈ 0.623 µM) in experiment [2]; 4 µg/mL (≈ 9.96 µM) in experiment [3]; more than 1020 µg/mL in experiment [4]; 1020 µg/mL (≈ 2550 µM) in experiment [5]; 1020 µg/mL (≈ 2550 µM) in experiment [6]. Also, the MIC in [7] was 1020 µg/mL (≈ 2550 µM); in [8], more than 1020 µg/mL; in experiment [9], 8 µg/mL (≈ 19.9 µM); in experiment [10] it was 512 µg/mL (≈ 1280 µM); in experiment [11], 1020 µg/mL (≈ 2550 µM); in [12], 2 µg/mL (≈ 4.98 µM). Also, the MIC was determined as 1020 µg/mL (≈ 2550 µM) in experiment [13]; 0.5 µg/mL (≈ 1.25 µM) in experiment [14]; 4 µg/mL (≈ 9.96 µM) in [15]; 1020 µg/mL (≈ 2550 µM) in experiment [16]; 512 µg/mL (≈ 1280 µM) in experiment [17]; 0.25 µg/mL (≈ 0.623 µM) in [18]. In addition, the MIC in experiment [19] is 4 µg/mL (≈ 9.96 µM); in [20], 16 µg/mL (≈ 39.9 µM); in [21], 1020 µg/mL (≈ 2550 µM); in [22] it was 0.5 µg/mL (≈ 1.25 µM); in experiment [23] it was 0.5 µg/mL (≈ 1.25 µM); in experiment [24] it was 1020 µg/mL (≈ 2550 µM). The minimal inhibitory concentration (MIC) in [25] came to 2 µg/mL (≈ 4.98 µM); in experiment [26] it was 1020 µg/mL (≈ 2550 µM); in experiment [27], 1 µg/mL (≈ 2.49 µM); in [28], 1020 µg/mL (≈ 2550 µM).

Consider `CN[C@H](CC(C)C)C(=O)N[C@H]1C(=O)N[C@@H](CC(N)=O)C(=O)N[C@H]2C(=O)N[C@H]3C(=O)N[C@H](C(=O)N[C@H](C(=O)O)c4cc(O)cc(O)c4-c4cc3ccc4O)[C@H](O)c3ccc(c(Cl)c3)Oc3cc2cc(c3O[C@@H]2O[C@H](CO)[C@@H](O)[C@H](O)[C@H]2O[C@H]2C[C@](C)(N)[C@H](O)[C@H](C)O2)Oc2ccc(cc2Cl)[C@H]1O` [VANCOMYCIN], for which the MIC in experiment [10] was 8 µg/mL (≈ 5.52 µM); in experiment [24], 3 µg/mL (≈ 2.07 µM); in experiment [29] it was not below 4 µg/mL.
